According to ChEMBL document CHEMBL2169772, “Discovery of (2S)-1-[4-(2-{6-amino-8-[(6-bromo-1,3-benzodioxol-5-yl)sulfanyl]-9H-purin-9-yl}ethyl)piperidin-1-yl]-2-hydroxypropan-1-one (MPC-3100), a purine-based Hsp90 inhibitor” (J Med Chem, 2012):

How the values were obtained:
Heat shock protein HSP90 [1] = target: T1, Heat shock protein HSP90 (Homo sapiens, UniProt P07900+P08238); experiment: Inhibition of human HSP90 using BODIPY labelled geldanamycin as substrate by fluorescence polarization assay; type: protein assay
HCT-116 [2] = experiment: Cytotoxicity against human HCT116 cells assessed as inhibition of tumor growth incubated for 72 hrs by luminometry; type: functional, cell-based; settings: HCT-116, 72 h
Summary of the method: (§1)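 Cells seeded at 5000 per well in DMEM with 10% serum and left overnight. Compound added from DMSO dilutions (0.4% DMSO final) for 72 h. After 5 min at room temperature, ATPLite two-step lysis and substrate added, 5 min incubation, then luminescence read. Values are the mean of at least two experiments.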

[3] = (§2) Metabolic stability in human liver microsomes assessed as percent of residual drug in presence of NADPH incubated for 40 mins by LC-ESI-MS/MS method; type: ADME, Microsome; settings: liver microsomes, read-out: Stability
Summary of the method: (§3)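 Test article incubated in duplicate with human liver microsomes (0.5 mg/mL protein) in 100 mM potassium phosphate pH 7.4. Started with 1 mM NADPH. Stopped with acetonitrile at 0, 10, 20 and 40 min. LC-MS/MS peak area at 40 min reported as percent of 0 min. No-NADPH control incubated for 40 min.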

[4] = Cytotoxicity against human NCI-ADR-RES cells overexpressing P-gp 1 assessed as inhibition of tumor growth incubated for 72 hrs by luminometry; type: functional, cell-based; summary of the method: as §1
[5] = AUC in Swiss nude mouse at 10 mg/kg, po by LC-ESI-MS/MS method; type: ADME, organism-based; parameters: dose 10 mg/kg, route oral; settings: plasma
Summary of the method: (§4)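 Mice dosed by oral gavage, vehicle DMA/PEG300/EtOH/H2O (3/40/12/45, v/v/v/v). Blood drawn by cardiac puncture into EDTA plasma. Three or five animals per time point. Plasma precipitated with acetonitrile plus internal standard. Quantified by LC-ESI-MS/MS against a 10–10 000 ng/mL standard curve with QC samples. Noncompartmental analysis.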

[6] = AUC in Swiss nude mouse at 2.5 mg/kg, iv by LC-ESI-MS/MS method; type: ADME, organism-based; parameters: dose 2.5 mg/kg, route intravenous; settings: plasma
Summary of the method: (§5)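 Intravenous dose in mice, vehicle DMA/PEG300/EtOH/H2O 3/40/12/45. Sampling at 5, 15, 30, 60, 120, 240, 480 and 720 min, three or five animals per time point. Cardiac-puncture EDTA plasma. Acetonitrile protein precipitation with internal standard, then LC-ESI-MS/MS (10–10 000 ng/mL curve). Parameters by noncompartmental fit.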

[7] = Oral bioavailability in Swiss nude mouse at 10 mg/kg by LC-ESI-MS/MS method; type: ADME, organism-based; settings: in vivo; summary of the method: as §4
[8] = Oral bioavailability in Swiss nude mouse at 100 mg/kg administered using captisol and phosphate buffer system formulation by LC-ESI-MS/MS method; settings: in vivo
Heat shock protein HSP90 [9] = target: T1, Heat shock protein HSP90; experiment: Inhibition of human HSP90 in HCT116 cells expressing Her2 gene assessed as degradation of Her2 after 4 hrs by luciferase reporter gene assay; type: cell-based; settings: hct-116
Summary of the method: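 HCT116 cells stably transfected with Her2 kinase domain (aa 641–975) fused to firefly luciferase. Seeded at 10 000 per well in DMEM with 10% serum and left overnight. Compound added from DMSO (0.4% final) for 4 h. Steady-Glo added at room temperature for 5 min, then luminescence read.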

[10] = Cmax in Swiss nude mouse at 100 mg/kg, po by LC-ESI-MS/MS method; type: ADME, organism-based; parameters: dose 100 mg/kg, route oral; settings: in vivo
Summary of the method: (§6)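 Single oral gavage in mice, vehicle 40% Captisol in phosphate buffer. EDTA plasma from cardiac puncture. Acetonitrile precipitation with internal standard, then LC-ESI-MS/MS quantitation against a 10–10 000 ng/mL standard curve. Cmax and AUC by noncompartmental analysis.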

[11] = Tmax in Swiss nude mouse at 10 mg/kg, po by LC-ESI-MS/MS method; type: ADME, organism-based; parameters: dose 10 mg/kg, route oral; settings: in vivo; summary of the method: as §4
[12] = AUC in Swiss nude mouse at 100 mg/kg, po by LC-ESI-MS/MS method; type: ADME, organism-based; parameters: dose 100 mg/kg, route oral; settings: plasma; summary of the method: as §6
[13] = Volume of distribution in Swiss nude mouse at 2.5 mg/kg, iv by LC-ESI-MS/MS method; type: ADME, organism-based; parameters: dose 2.5 mg/kg, route intravenous; settings: in vivo; summary of the method: as §5
Mus musculus [14] = experiment: Inhibition of HSP90 in mouse liver assessed as induction of HSP70 mRNA expression at 100 mg/kg, po after 6 hrs relative to control; type: functional
[15] = Cmax in Swiss nude mouse at 10 mg/kg, po by LC-ESI-MS/MS method; type: ADME, organism-based; parameters: dose 10 mg/kg, route oral; settings: in vivo; summary of the method: as §4
[16] = Half life in Swiss nude mouse at 2.5 mg/kg, iv by LC-ESI-MS/MS method; type: ADME, organism-based; parameters: dose 2.5 mg/kg, route intravenous; settings: in vivo; summary of the method: as §5
Mus musculus [17] = experiment: Hepatic clearance in Swiss nude mouse at 2.5 mg/kg, iv by LC-ESI-MS/MS method; type: ADME, organism-based, Liver; parameters: dose 2.5 mg/kg, route intravenous; settings: in vivo; summary of the method: as §5
[18] = Lipophilicity, log P of the compound; type: physicochemical; settings: octanol/water
[19] = Solubility of compound in phosphate buffer at pH 7.4; type: physicochemical
HCT-116 [20] = experiment: Ratio of IC50 for human NCI-ADR-RES cells overexpressing P-gp1 to IC50 for human HCT116 cells; type: functional
Liver microsomes = experiment: as §2; type: ADME, Microsome; settings: microsomes, 40 min; summary of the method: as §3

| Structure (SMILES) | IC50 (Heat shock protein HSP90 [1]) [nM] | IC50 (HCT-116 [2]) [nM] | remaining at 40 min [3] [%] | IC50 [4] [nM] | AUC [5] [ng·h/mL] | AUC [6] [ng·h/mL] | bioavailability [7] [%] | bioavailability [8] [%] | IC50 (Heat shock protein HSP90 [9]) [nM] | Cmax [10] [ng/mL] | Tmax [11] [min] | AUC [12] [ng·h/mL] | Vd [13] [L/kg] | fold change (FC) (Mus musculus [14]) | Cmax [15] [ng/mL] | half-life [16] [min] | CLH (Mus musculus [17]) [mL/min/kg] | also measured |
| --- | --- | --- | --- | --- | --- | --- | --- | --- | --- | --- | --- | --- | --- | --- | --- | --- | --- | --- |
| C[C@H](O)C(=O)N1CCC(CCn2c(Sc3cc4c(cc3Br)OCCO4)nc3c(N)ncnc32)CC1 | 150 | 470 | 45 | 6500 | 1190 | 1460 | 20 | > 50 | 74 | 11600 | 30 | 40400 | 1.07 | 3.2 | 564 | 25.8 | 28.53 |  |
| Nc1ncnc2c1nc(Sc1cc3c(cc1Br)OCO3)n2CCC1CCN(C=O)CC1 | 150 | 430 | 17 | 2800 | 1810 | 1320 | 35 | > 50 | 70 | 10900 | 60 | 63900 | 1.45 | 47 | 354 | 30 | 31.65 | logP [18]: 3.42 |
| Nc1ncnc2c1nc(Sc1cc3c(cc1Br)OCCO3)n2CCC1CCN(C=O)CC1 | 60 | 670 | 42 | 2100 | 1180 | 967 | 30 | > 50 | 49 | 8540 | 60 | 38000 | 1.05 | 2.3 | 312 | 16.8 | 43.08 |  |
| Nc1ncnc2c1nc(Sc1cc3c(cc1Br)OC(F)(F)O3)n2CCC1CCN(C=O)CC1 | > 5000 |  | 0 |  |  |  |  |  |  |  |  |  |  |  |  |  |  | logP [18]: 4.82 |
| Nc1ncnc2c1nc(Sc1cc3c(cc1Br)OCO3)n2CCC(N)C1CC1 (centres undefined) | 80 |  | 75 |  |  |  | 0.4 |  |  |  |  |  |  |  |  |  |  | solubility [19]: > 100 µM |
| C[C@@H](O)C(=O)N1CCC(CCn2c(Sc3cc4c(cc3Br)OCO4)nc3c(N)ncnc32)CC1 | 110 | 640 | 58 | 3300 | 2410 | 1650 | 37 | > 50 | 90 | 8400 | 15 | 50300 | 1.32 | 24 | 1430 | 36 | 25.22 |  |
| C[C@@H](O)C(=O)N1CCC(CCn2c(Sc3cc4c(cc3Br)OCCO4)nc3c(N)ncnc32)CC1 | 110 | 920 | 35 | 9800 | 1960 | 1530 | 32 | > 50 | 69 | 9300 | 60 | 32600 | 1.35 | 3.8 | 1180 | 36 | 27.32 |  |
| CC(C)N1CCC(CCn2c(Sc3cc4c(cc3Br)OCO4)nc3c(N)ncnc32)CC1 | 900 | 2580 |  | 7250 |  |  |  |  | 320 |  |  |  |  |  |  |  |  | Ratio IC50 (HCT-116 [20]): 2 |
| Nc1ncnc2c1nc(Sc1cc3c(cc1Br)OCO3)n2CCC1C[C@H]2CC[C@@H](C1)O2 (some centres undefined) |  |  |  |  |  |  |  |  |  |  |  |  |  |  |  |  |  | Stability (Liver microsomes): Unstable |
| Nc1ncnc2c1nc(Sc1cc3c(cc1Br)OCCO3)n2CCC1CCN(C(=O)CO)CC1 | 90 | 820 | 45 | 10000 | 702 | 517 | 34 | > 50 | 40 | 7530 | 15 | 18200 | 5.93 | 1.7 | 55 | 51 | 80.55 |  |
| CN1[C@@H]2CC[C@H]1CC(CCn1c(Sc3cc4c(cc3Br)OCO4)nc3c(N)ncnc31)C2 (some centres undefined) |  |  |  |  |  |  |  |  |  |  |  |  |  |  |  |  |  | Stability (Liver microsomes): Unstable |
| Nc1ncnc2c1nc(Sc1cc3c(cc1Br)OCO3)n2CCC1CCN(C(=O)CO)CC1 | 110 | 380 | 54 | 2000 | 1320 | 574 | 57 | > 50 | 60 | 7780 | 15 | 25100 | 3 | 18 | 588 | 30 | 72.65 |  |
